A selection: hits, their analogues and other compounds. The true share with any hit is near 2.5%.
SENP7 block = inhibitors of human SENP7 protease. Q9BQF6. recombinant SENP7, Z-RLRGG-aminoluciferin luminescence, 40 min. inhibition, % at 5 µM. 330,000 compounds, 1.5% hits. AID 434973;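 active = inhibition above about 50% at the single test dose, limit read from the data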
SENP8 block-1 = SENP8 protease inhibition; purified SENP8, Z-RLRGG-aminoluciferin cleavage, luminescence; inhibition, % at 10 µM; 330,000 compounds, 1.2% hits; AID 2540; in the data active = inhibition above about 50%
Target sequence (Q96LD8 whole entry, looked up): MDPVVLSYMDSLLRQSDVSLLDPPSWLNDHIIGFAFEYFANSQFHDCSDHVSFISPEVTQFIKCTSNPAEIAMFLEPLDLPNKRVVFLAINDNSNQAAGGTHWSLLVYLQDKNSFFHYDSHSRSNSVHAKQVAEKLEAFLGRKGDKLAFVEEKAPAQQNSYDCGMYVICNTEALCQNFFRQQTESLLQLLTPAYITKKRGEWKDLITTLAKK
SENP8 block-2 = SENP8 (human) protease inhibition; AID 602440; inhibition, % at 20 µM; recombinant SENP8, Nedd8 substrate fluorescence; 360,000 compounds, 0.64% hits; in the data active = inhibition mostly above about 40%, no sharp cut-off; inactive = mostly below about 27%
SENP6 block = blocks the human protease SENP6; inhibition, % at 10 µM; Q9GZR1; 330,000 compounds, 1.8% hits; Recombinant SENP6 catalytic domain, aminoluciferin luminescence;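 active = inhibition above about 50% at the single tested dose, limit read from the data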
SENP1 inh = blocks the human SENP1 SUMO protease catalytic domain; recombinant SENP1 catalytic domain, CyPet-SUMO1-YPet FRET cleavage; inhibition, % at 10 µM; 360,000 compounds, 0.21% hits; AID 624204;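 active = inhibition at least 30% at 10 µM, raw YFP signal under a set limit, fluorescence ratio 0.5 to 1.5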
Target sequence (Q9P0U3 419-644 limits assumed): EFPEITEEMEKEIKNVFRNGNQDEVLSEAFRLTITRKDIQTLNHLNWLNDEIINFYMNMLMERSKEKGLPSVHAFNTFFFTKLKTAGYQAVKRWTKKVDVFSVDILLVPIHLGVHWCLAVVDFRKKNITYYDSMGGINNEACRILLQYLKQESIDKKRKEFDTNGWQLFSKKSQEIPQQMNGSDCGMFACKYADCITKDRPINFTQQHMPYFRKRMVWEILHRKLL
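system = hSENP1 catalytic domain, recombinant | reagent = SFCypet-SUMO1-SFYpet substrate at 25 nM | doses = one dose per compound, 10 µM, 0.5% DMSO | incubation = enzyme reaction for 50 min at room temperature, dark | measured by = FRET, CFP and YFP emission | controls = no-enzyme low, enzyme-DMSO high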
Large screens that a line does not name were inactive.

CCOC(=O)C1CCN(C(=O)c2c(C)oc3c2C(=O)c2ccccc2C3=O)CC1	SENP8 block-2 60
COc1cccc(C(=O)Nc2ccc(C(=O)c3ccccc3)cc2)c1	none
CC1=NN(c2ccccc2)C(=O)C1N=Nc1ccc(N)cc1 (stereo unspecified)	SENP8 block-2 61
O=C(Cc1ccccc1)N/N=C/c1cccs1	none
COc1ccccc1C(=O)C1CCCN(C(=O)CCn2cnnn2)C1 (stereo unspecified)	none
Cn1cccc1/C=C1\SC(=S)N(NC(=O)c2ccc(F)cc2)C1=O	SENP8 block-2 52
COC(=O)c1cc2c(-c3ccccc3)cc3ccccn3c-2c1C(=O)OC	none
CCCCCCC(=O)Nc1ccc(S(=O)(=O)Nc2onc(C)c2C)cc1	none
COc1ccccc1NS(=O)(=O)c1cccc(C(=O)NCc2ccco2)c1	none
CCC(=O)NC1=C(Cl)C(=O)C(NC(=O)CC)=C(Cl)C1=O	SENP8 block-2 50
CC(=O)N1C(=O)/C(=C2\SC(=S)N(c3c(C)n(C)n(-c4ccccc4)c3=O)C2=O)c2ccccc21	SENP8 block-2 81 (no result: SENP7 block, SENP8 block-1, SENP6 block)
O/N=C/c1ccc(OCc2ccccc2F)c(Cl)c1	SENP7 block 75, SENP8 block-1 80, SENP6 block 92
COc1ccc(C(=O)Nc2ccc3c(c2)OCCO3)cc1[N+](=O)[O-]	none
Cc1cccc2nc(COc3ccc(-c4ccccc4)cc3)cn12	SENP7 block 95, SENP8 block-1 92, SENP6 block 94 (no result: SENP8 block-2, SENP1 inh)
Cc1cc(NC(=O)c2cc3cccc([N+](=O)[O-])c3[nH]2)ccc1F	SENP7 block 77, SENP8 block-1 61, SENP6 block 73
O=C(Nc1ccc(N2CCN(C(=O)c3ccc(Cl)cc3)CC2)cc1)c1ccc2c(c1)OCCO2	none
O=C(NCCc1c[nH]c2ccccc12)C(=O)NCC1OCCCN1S(=O)(=O)c1cc(F)ccc1F (stereo unspecified)	none
CN(C(=O)c1cccc(S(=O)(=O)N2CCCC2)c1)C1CCCCC1	none
Nc1c(C(=O)NCc2ccco2)c2nc3ccccc3nc2n1CCc1ccc(F)cc1	SENP8 block-1 58, SENP6 block 67
CN(C1=C(N2CCCCC2)C(=O)c2ccccc2C1=O)c1ccccc1	SENP8 block-2 49
COc1ccc(/C=C/CN2CCCC(CO)(Cc3cccc(Cl)c3)C2)cc1 (stereo unspecified)	none
Brc1csc(/C=N/Nc2nc3ccccc3s2)c1	SENP7 block 76, SENP8 block-1 57
S=C(NCc1ccccc1)Nc1cccc2cnccc12	none
COc1cc(/C=C2\SC(=S)N(NS(=O)(=O)c3ccccc3)C2=O)ccc1O	SENP8 block-2 48, SENP1 inh 75
O=C(Nc1ccc(-c2cn3ccccc3n2)cc1)c1cccs1	SENP7 block 52
Cc1cnccc1CNC(=O)CC1C(=O)NCCN1CC(C)(C)C (stereo unspecified)	none
Cc1cccc(C)c1N/C=C/c1onc(C)c1[N+](=O)[O-]	none
N/C(=N\OC(=O)c1cc(Cl)ccc1Cl)c1ccccn1	SENP7 block 76, SENP8 block-1 65, SENP6 block 51
COc1ccccc1N1CCN(/N=C/C(Cl)=C/c2ccccc2)CC1	SENP8 block-1 57, SENP6 block 72
CC(C)(C)c1cc[n+](-c2[nH]c(=O)sc2/C=N/NC([S-])=Nc2ccccc2)cc1	SENP8 block-2 25, SENP1 inh 46
COc1ccc(-c2ccc3c(c2)S(=O)(=O)c2cccc(C(=O)N4CCN(c5c(Cl)cncc5Cl)CC4)c2C3=O)cc1OC	SENP1 inh 51
CC(C)(C)OC(=O)N1CCC[C@H]1C(=O)NCc1ccc(Cl)cc1Cl	none
O=C(N/N=C/c1ccc(-c2ccccc2Cl)o1)c1ccccc1	none
Cc1ccc(-c2cc(C(=O)OCC(=O)N(C)c3c(N)n(Cc4ccccc4)c(=O)[nH]c3=O)c3ccccc3n2)o1	none
Cc1cc(/C=N/Nc2nc(N)ncc2[N+](=O)[O-])c(C)n1-c1cccc(C(F)(F)F)c1	none (no result: SENP8 block-2, SENP1 inh)
O=c1nc(Nc2cccc(Cl)c2)oc2cc(Cl)oc(=O)c12	SENP8 block-1 95, SENP6 block 95
CN(C)S(=O)(=O)Oc1ccc(C(=O)Nc2cccc(C(F)(F)F)c2)cc1	none
CC1CCN(C(=O)c2ccc3c(c2)C(=O)c2ccccc2-3)CC1	none (no result: SENP7 block, SENP8 block-1, SENP6 block)
CC1=NN(c2ccccc2)C(=O)C1N=Nc1ccccc1 (stereo unspecified)	none
N#Cc1nc(NCC(F)F)nc(Nc2cc(F)cc(F)c2)n1	none
COc1cc(/C=C2\SC(N)=NC2=O)ccc1O	SENP1 inh 40
